Assay outcomes deposited in PubChem by several laboratories.
This is a sample that favours compounds with a hit; in the whole collection about 2.1% have one here.
STAT1 inh: STAT1 signaling inhibitors, primary screen, cell-based, HTS, luciferase reporter. NIH 3T3 STAT1-luciferase reporter, IFN-gamma, luminescence. inhibition, % at 5.5 µM. hit rate 0.35% among 200,000. AID 920, 2007;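 active means inhibition above a set limit, the mean inhibition across all tested compounds plus 3 SD, cut at about 34% in these data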;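 further: 0% = IFN-gamma with DMSO and 100% = IFN-gamma with 300 µM nifuroxazide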
TNF necrop inh: inhibitors of TNF-alpha triggered necroptosis, primary screen, cell-based, Jurkat FADD-/-, single concentration | hit rate 0.068% among 220,000 | activation (protection from cell death), % at 10 µM | AID 463075, 2010 | Jurkat FADD-/- TNF necroptosis rescue, ATP luminescence, 24 h; 0 = TNF only, 100 = no-TNF cells;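 active means activation, meaning protection from cell death, of at least 50% relative to plate controls; inactive means activation below 50%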;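 further: necroptosis triggered by 40 ng/mL TNF-alpha added together with compound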
L929 necroptosis: inhibitors of zVAD-triggered necroptosis, primary screen, L929 cells; L929 zVAD necroptosis rescue, ATP luminescence, 24 h; with zVAD 60 µM; viability rescue, % at 10 µM; hit rate 0.38% among 220,000; AID 1377, 2008;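 active means activation, scaled between plate controls, above about 75%, limit read from the data; inactive means activation under that limit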;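 further: 0% = zVAD with DMSO and 100% = DMSO alone without zVAD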
STAT3 inh: IL-6 driven STAT3 reporter inhibitors, primary screen, U3A cells, luciferase, luminescence, MLSCN library. IL-6 STAT3-luciferase reporter; host cell line lacks STAT1. inhibition, % at 5.5 µM. hit rate 0.89% among 190,000. AID 862, 2007;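 active means inhibition above the mean inhibition across all screened compounds plus 3 SD, cut at about 44% in these data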;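 further: 0% = DMSO only wells and 100% = 100 µM nifuroxazide control wells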
STAT3 act: IL-6 driven STAT3 reporter potentiators, primary screen, U3A cells, luciferase, luminescence, MLSCN library; IL-6 STAT3-luciferase reporter; 100% = signal with IL-6 EC80 alone; activation (% of control), % at 5.6 µM; hit rate 0.91% among 190,000; AID 871, 2007;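 active means activation above the screen-wide mean of compound activation plus 3 SD, cut at about 130% in these data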;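 further: 0% = background luminescence of wells with medium and substrate only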
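Material: STAT3-luciferase reporter U3A cells; Probe or stimulus: IL-6 (33 ng/mL); Incubation: compound pre-incubation 1 h before IL-6, then 6 h stimulation at 37 °C; Technique: luminescence from STAT3-driven luciferase reporter; Evaluation: % activation versus median of IL-6-stimulated wells; Controls: IL-6-only high control.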
zVAD death conf: inhibitors of zVAD-triggered necroptosis in L929, confirmation, L929 cells, duplicate runs; shares compounds with L929 necroptosis; L929 zVAD-induced necroptosis rescue, ATP luminescence, 24 h; activation (protection from necroptosis), % at 10 µM; hit rate 16% among 760;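 active means mean protection from necroptosis of at least 50% over duplicate tests; inactive means mean protection below 50%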;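 further: 0% = cells with zVAD alone and 100% = vehicle cells without zVAD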
* marks the source's active call; other numbers are inactive results; nt = not tested or not shown; ! = not active in a repeat.

SMILES	STAT1 inh	TNF necrop inh	L929 necroptosis	STAT3 inh	STAT3 act	zVAD death conf
CCOc1ccc(NC(=O)CSc2nnc(-c3ccccn3)n2C)cc1	-7	-2	0	9	96	nt
C=CCOC(=O)C1=C(C)NC(SCC(=O)Nc2nccs2)=C(C#N)C1c1cccs1 (centres undefined)	11	12	87*	7	98	66*
Cn1c(-c2c(N)n(CCc3ccccc3)c3nc4ccccc4nc23)nc2ccccc21	8	0	0	-35	126	nt
Nc1ccccc1Nc1cc(-c2ccccc2)[nH]n1	-134	-13	91*	31	75	89*
Clc1ccc(/C=N/Nc2ccccn2)cc1	-35	18	81*	25	83	45
COc1cc([N+](=O)[O-])ccc1NC(=O)COC(=O)c1ccc(NC(N)=O)cc1	nt	3	78*	nt	nt	39
O=C(CSc1nnc(-c2ccccc2Br)o1)N1CCN(C(=O)c2ccco2)CC1	-7	-1	86*	2	102	38
Cc1[nH]c2c(ccc3cccnc32)c1C	nt	12	78*	nt	nt	10
O=C1CC2(CON=C2c2ccc(F)cc2)C(=O)N1c1ccc(F)cc1 (centres undefined)	5	-1	0	3	99	nt
O=C(/C(=C/c1ccc(Cl)cc1)c1nc2ccccc2[nH]1)c1ccccc1	-4	-19	107*	13	93	39
COc1cc(/C=N/NC(=O)C(=O)Nc2ccccn2)ccc1O	-19	0	0	-2	104	nt
CCOC(=O)C1=C(C)N(c2ccccc2)C(=O)C1	3	-3	-1	-6	106	nt
O=C(CN1CCOCC1)Nc1nc2ccc(Br)cc2s1	-18	4	77*	13	90	16
CCc1nc(N=Nc2c(O)[nH]c3ccccc23)c2c3c(sc2n1)CCC3	5	3	1	15	87	nt
CCN1C(=O)/C(=C2/Sc3ccccc3N2CC)S/C1=N\c1ncn[nH]1	-15	-3	82*	14	90	5
O=[N+]([O-])c1ncn(Cc2c(Cl)cccc2Cl)n1	-6	96*	94*	2	98	4
O=C(Nc1ccccc1)Nc1ccccn1	-20	1	77*!	11	92	3
Cc1ccc(S(=O)(=O)Nc2nc3ccccc3nc2NCc2ccco2)cc1	-11	-10	0	-20	120	nt
Cc1cnc(NC(=O)c2cc3ccccc3o2)s1	43*	10	81*	60*	53	0
CC/C(=N\NC(=O)c1c[nH]c2ccccc12)c1cccs1	-41	1	5	-12	115	nt
O=C1N=C2N(CCN3CCCCC3)c3ccccc3N2/C1=C\c1ccc([N+](=O)[O-])o1	-2	-14	75*	3	100	1
O=C(O)c1cccc2c(/C=N/Nc3ccccn3)c[nH]c12	nt	44	84*	nt	nt	12
CSCC[C@H](NC(=O)OC(C)(C)C)c1nnc(SCc2ccc(F)cc2)o1	-4	-1	0	2	100	nt
COc1cc(/C=C/C(=O)c2ccc(NS(=O)(=O)c3ccc(C)cc3)cc2)cc(OC)c1O	-2	1	103*	-7	102	6
COc1cccc(-c2cc(C(=O)NCCN3CCOCC3)no2)c1	-7	-1	0	6	99	nt
SMILES	STAT1 inh	TNF necrop inh	L929 necroptosis	STAT3 inh	STAT3 act	zVAD death conf
Cc1cnc(N)c2c(=O)oc3ccccc3c12	-8	-1	84*	-8	115	3
Cc1nn(CC(=O)Nc2ccc3c(c2)nc(CN2CCCC2)n3C)c(=O)c2ccccc12	1	0	0	10	97	nt
CC(C)(C)c1cc(C(=O)Nc2cccc3ccccc23)ccn1	-9	-2	1	-9	111	nt
COc1ccc(NC(=O)C2CCCN(S(=O)(=O)c3cccc4cccnc34)C2)c(OC)c1 (centres undefined)	-2	-3	1	8	101	nt
N#CCc1ccc(NC(=O)/C=C/c2ccc([N+](=O)[O-])o2)cc1	-231	-13	85*	23	83	0
c1cnc2ccc(C(c3nnnn3C3CCCCC3)N3CCN(C4CCCCC4)CC3)cc2c1 (centres undefined)	10	3	77*	-9	110	70*
O=C(Nc1nccs1)c1ccc(N2C(=O)[C@@H]3[C@H](C2=O)[C@H]2C=C[C@@H]3C2)cc1	nt	17	79*	nt	nt	2
COc1ccc(Nc2nnc(-c3ccc(O)cc3)c3ccccc23)cc1	-15	-7	75*	6	97	39
CCN(C(=O)COC(=O)c1c(C)nn(-c2ccccc2)c1C)C1CCS(=O)(=O)C1 (centres undefined)	-28	-1	2	-5	113	nt
CCCN1C(=O)/C(=C/c2ccc(C)s2)NC1=S	6	30	92*	3	100	87*
O=C(Nc1nccs1)c1ccc(NC(=O)c2ccco2)cc1	-48	21	84*	-4	104	48
CCc1ccc(NC(=O)Nc2ccc3c(c2)N(C)C(=O)CS3)cc1	-7	-2	99*	12	94	47
CCOC(=O)Nc1ccc2c(c1)ncn2C1CCCCC1	-13	1	84*	11	95	17
Cc1ccc(/C(O)=C/c2nc3ccccc3oc2=O)cc1	nt	17	77*	nt	nt	1
CN(C)CCC(=O)c1ccc(F)cc1	nt	0	0	nt	nt	nt
Fc1ccc(/C=N/Nc2ccccn2)cc1	-19	17	73	1	97	nt
Cc1noc(C)c1/C=N/Nc1ccccn1	-1	45	82*	18	86	73*
COc1ccc(N2CCn3c2nc2c3c(=O)n(CCc3ccccc3)c(=O)n2C)c(OC)c1	10	0	0	-12	113	nt
O=C(CSc1ccncc1)Nc1ccc2ccccc2c1	-1	4	14	2	102	nt
C=CCn1c(Cc2c(C)[nH]c3ccccc23)nnc1SCC(=O)NCc1ccc(F)cc1	-1	-1	1	-3	104	nt
CN(NC(=S)Nc1ccc(OC(F)F)cc1)C(=S)Nc1ccc(OC(F)F)cc1	-6	0	0	-8	107	nt
CCOC(CNC(=O)c1ccc2c(c1)ncn2-c1ccc(F)c(F)c1)OCC	-13	1	78*	9	94	3
Cn1nc(-c2ccc(Cl)cc2)c2cc(C(=O)N3CCOCC3)sc21	-2	-2	1	-17	122	nt
Cc1ccc(-c2noc(CN(C(=O)c3cccc(Br)c3)C(C)C)n2)cc1	2	0	-1	5	103	nt
CC(C)=CC(=O)Nc1nc2ccc([N+](=O)[O-])cc2s1	-91	-5	77*	7	100	38
SMILES	STAT1 inh	TNF necrop inh	L929 necroptosis	STAT3 inh	STAT3 act	zVAD death conf
Cc1ccc(NC(=O)n2ccc(-c3ccc(-n4ccnc4)cc3)n2)cc1	-39	14	82*	-7	109	50
COCCn1cc(C(=O)NCCCN2CCC(C)CC2)c2c3ccccc3n(C)c2c1=O	7	3	0	-4	109	nt
O=C(O)C1Cc2[nH]cnc2C(c2cccc([N+](=O)[O-])c2)N1 (centres undefined)	-7	-1	1	-1	106	nt
CC(C)(C)c1nc(NC(=O)Nc2ccccc2)sc1Br	-11	-1	83*	1	103	3
Cc1cc(-c2n[nH]c(=S)n2/N=C/C(Cl)=C/c2ccccc2)n[nH]1	6	-4	83*	-4	99	2
COC(CNC(=O)c1ccc2c(c1)ncn2-c1cccc(F)c1)OC	-15	1	76*	11	92	38
CCOc1cc(CNc2ccc3c(c2)OCCO3)cc(Br)c1OC	7	-17	-1	-3	108	nt
COc1cc(S(=O)(=O)Nc2ccncc2)ccc1F	-3	0	3	-2	107	nt
